In brackets after ≈: the same amount, converted by molar mass.

The values that follow come from ChEMBL document CHEMBL1128473, “[(Biaryloxy)alkyl]isoxazoles: picornavirus inhibitors” (J Med Chem, 1995).

One data set has as its system Human rhinovirus sp. In words: Concentration inhibiting 50% of the serotypes tested to 50% of the viral concentration of untreated controls following 72 hr of exposure. Type of data set: functional. Summed up: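 Tissue culture infectious dose (TCID50) assay against a panel of 10 human rhinovirus serotypes. For each serotype, the viral concentration was compared with untreated controls after 72 h of compound exposure. MIC50 is the compound concentration at which half of the serotypes tested are reduced to 50% of the untreated-control viral concentration.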

Data set [1] in a line: Metabolic stability expressed as half life values was monitored in vitro liver microsomal assay. In kind it is ADME, Microsome. The following applies: liver microsomes. (In general: Liver microsomes are a subcellular fraction often used to study metabolism.)

In the data set on Human rhinovirus sp., `Cc1cc(CCCOc2c(C)cc(-c3cccc(C#N)c3)cc2C)on1` gave an MIC50 above 8.9 µM. Still for that read-out and setting: with `COc1cccc(-c2cc(C)c(OCCCc3cc(C)no3)c(C)c2)c1` the figure was 0.23 µM (≈ 0.0808 µg/mL); with `Cc1cc(CCCOc2c(C)cc(-c3ccc(O)cc3)cc2C)on1`, 0.77 µM (≈ 0.26 µg/mL); with `Cc1cc(CCCOc2c(C)cc(-c3ccc([N+](=O)[O-])cc3)cc2C)on1`, 0.76 µM (≈ 0.278 µg/mL). In the case of `Cc1cc(CCCOc2c(C)cc(-c3ccccc3)cc2C)on1`, in data set [1], the half-life (usually the time needed for the level to fall by half in the phase considered) was above 3.33 h. In the data set with Human rhinovirus sp., the MIC50 was 0.16 µM (≈ 0.0514 µg/mL). For `Cc1ccc(-c2cc(C)c(OCCCc3cc(C)no3)c(C)c2)cc1`, in that order: above 3.33 h and 0.12 µM (≈ 0.0403 µg/mL). Take `COc1ccc(-c2cc(C)c(OCCCc3cc(C)no3)c(C)c2)cc1`: the MIC50 in the data set on Human rhinovirus sp. came out at 0.28 µM (≈ 0.0984 µg/mL).

In the data set on Human rhinovirus sp., `Cc1cc(CCCOc2c(C)cc(-c3cccc([N+](=O)[O-])c3)cc2C)on1` displayed an MIC50 of 0.35 µM (≈ 0.128 µg/mL). On the same count and under the same terms, with `Cc1cc(CCCOc2c(C)cc(-c3ccc(N(C)C)cc3)cc2C)on1` the figure was 0.66 µM (≈ 0.241 µg/mL); with `Cc1cc(CCCOc2c(C)cc(-c3ccc(F)c(F)c3)cc2C)on1`, 0.16 µM (≈ 0.0572 µg/mL).
